Results as given in ChEMBL document CHEMBL4145525, “Machine learning prioritizes synthesis of primaquine ureidoamides with high antimalarial activity and attenuated cytotoxicity” (Eur J Med Chem, 2018).

What was measured:
Plasmodium falciparum = assay: Antiplasmodial activity against erythrocytic stage of Plasmodium falciparum NF54 assessed as reduction in [3H]hypoxanthine incorporation after 48 hrs by liquid scintillation counting method; format: functional, organism-based
Summary of the method: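 Asexual blood-stage NF54 grown in hypoxanthine-free RPMI 1640 with HEPES, NaHCO3, neomycin and Albumax, using washed human A+ erythrocytes at 2.5% hematocrit and 0.3% parasitemia. Compounds were made as 10 mg/ml DMSO stocks and run as eleven 3-fold dilutions, 100 to 0.002 µg/ml. Incubation at 37 °C in 4% CO2, 3% O2, 93% N2. After 48 h, 0.5 µCi 3H-hypoxanthine was added for a further 24 h, then harvested and scintillation counted. IC50 by linear interpolation of sigmoidal curves; averages of 2–3 independent experiments.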

L6 = assay: Cytotoxicity against rat L6 cells assessed as reduction in cell viability after 70 hrs by Alamar blue assay; format: cell-based; details: L6, 70 h
Summary of the method: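 L6 rat skeletal myoblasts were plated at 4000 cells/well in RPMI 1640 with L-glutamine and 10% FBS. Eleven 3-fold drug dilutions, 100 to 0.002 µg/ml. After 70 h, Alamar Blue was added for 2 h and fluorescence read (ex 536 nm, em 588 nm). IC50 by linear interpolation from sigmoid dose-inhibition curves.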

[1] = Selectivity index, ratio of IC50 for rat L6 cells to IC50 for erythrocytic stage of Plasmodium falciparum NF54; format: toxicity; details: read-out: Ratio IC50
Summary of the method: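 Ratio of the L6 cytotoxicity IC50 to the IC50 against P. falciparum NF54.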

HL-60 = assay: Cytotoxicity against human HL60 cells assessed as growth inhibition after 72 hrs by MTT assay; format: cell-based; details: HL-60, 72 h
K562 = assay: Cytotoxicity against human K562 cells assessed as growth inhibition after 72 hrs by MTT assay; format: cell-based; details: K562, 72 h
SW-620 = assay: Cytotoxicity against human SW620 cells assessed as growth inhibition after 72 hrs by MTT assay; format: cell-based; details: SW-620, 72 h
Summary of the method: (§1)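 Monolayers grown in DMEM or RPMI-1640 with 10% FBS, 2 mM L-glutamine and penicillin/streptomycin at 37 °C, 5% CO2. Seeded at 2×10^4–4×10^4 cells/well and attached for 24 h. Five serial 10-fold dilutions added, final DMSO <0.2%. MTT read-out at 72 h; percentage growth calculated. IC50 by linear interpolation between concentrations bracketing 50% growth; at least two biological replicates.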

CAPAN-1 = assay: Cytotoxicity against human Capan1 cells assessed as growth inhibition after 72 hrs by MTT assay; format: cell-based; details: CAPAN-1, 72 h
Summary of the method: (§2)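 Cells cultured in DMEM or RPMI-1640 with 10% FBS, 2 mM L-glutamine and antibiotics at 37 °C, 5% CO2. Seeded at 2×10^4–4×10^4 cells/well and attached for 24 h before five serial 10-fold compound dilutions, final DMSO <0.2%. MTT at 72 h. IC50 interpolated between the two concentrations flanking 50% growth inhibition; single experiment.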

MCF7 = assay: Cytotoxicity against human MCF7 cells assessed as growth inhibition after 72 hrs by MTT assay; format: cell-based; details: MCF7, 72 h; summary of the method: as §1
HCT-116 = assay: Cytotoxicity against human HCT116 cells assessed as growth inhibition after 72 hrs by MTT assay; format: cell-based; details: HCT-116, 72 h; summary of the method: as §2
NCI-H460 = assay: Cytotoxicity against human NCI-H460 cells assessed as growth inhibition after 72 hrs by MTT assay; format: cell-based; details: NCI-H460, 72 h; summary of the method: as §1

SMILES | IC50 (Plasmodium falciparum) [µM] | IC50 (L6) [µM] | selectivity ratio [1] | also measured
COc1cc(NC(C)CCCNC(=O)/C=C/c2cc(OC)c(OC)c(OC)c2)c2ncccc2c1 (stereo unspecified) | 8.1 | > 210 | > 25.9 | –
COc1cc(NC(C)CCCNC(=O)NNC(=O)N(CCO)CCO)c2ncccc2c1 (stereo unspecified) | 41.4 | 178 | 4.3 | –
COc1cc(NC(C)CCCNC(=O)NNC(=O)/C=C/c2cccc(C(F)(F)F)c2)c2ncccc2c1 (stereo unspecified) | > 19.4 | 10.6 | < 0.5 | –
COc1cc(NC(C)CCCNC(=O)NNC(=O)NC(CO)(CO)CO)c2ncccc2c1 (stereo unspecified) | 66.7 | – | – | –
COc1cc(NC(C)CCCNC(=O)NNC(=O)NCCc2ccccc2)c2ncccc2c1 (stereo unspecified) | 27.1 | – | – | –
COc1cc(NC(C)CCCNC(=O)NNC(=O)NCCCO)c2ncccc2c1 (stereo unspecified) | 58.8 | – | – | –
COc1cc(NC(C)CCCNC(=O)NCCO)c2ncccc2c1 (stereo unspecified) | 27.4 | – | – | –
COc1cc(NC(C)CCCNC(=O)Nc2cc(C(F)(F)F)cc(C(F)(F)F)c2)c2ncccc2c1 (stereo unspecified) | 11.9 | 14.9 | 1.3 | –
COc1cc(NC(C)CCCNC(=O)/C=C/c2ccc3c(c2)OCO3)c2ncccc2c1 (stereo unspecified) | 22.1 | 29 | 1.3 | –
COc1cc(NC(C)CCCNC(=O)NNC(=O)Nc2ccc(Cl)cc2)c2ncccc2c1 (stereo unspecified) | 17.8 | 91.9 | 5.2 | –
COc1cc(NC(C)CCCNC(=O)NNC(=O)NCCCCCO)c2ncccc2c1 (stereo unspecified) | 43.7 | – | – | –
COc1cc(NC(C)CCCNC(=O)NNC(=O)/C=C/c2ccc(Cl)cc2)c2ncccc2c1 (stereo unspecified) | 24.2 | 7.3 | 0.3 | –
COc1cc(NC(C)CCCNC(=O)NC(C(=O)Nc2ccc(Br)cc2)c2ccc(Cl)cc2)c2ncccc2c1 (stereo unspecified) | 3.2 | 54 | 16.9 | IC50 (HL-60): > 100 µM; IC50 (K562): > 100 µM; IC50 (SW-620): 32 µM; IC50 (CAPAN-1): > 100 µM; IC50 (MCF7): 16 µM; IC50 (HCT-116): > 100 µM; IC50 (NCI-H460): 52 µM
COc1cc(NC(C)CCCNC(=O)NNC(=O)NC2CCCCC2)c2ncccc2c1 (stereo unspecified) | 46.3 | – | – | –
COc1cc(NC(C)CCCNC(=O)/C=C/c2cc(C(F)(F)F)cc(C(F)(F)F)c2)c2ncccc2c1 (stereo unspecified) | 11.3 | 158 | 14 | –
COc1cc(NC(C)CCCNC(=O)/C=C/c2ccccc2)c2ncccc2c1 (stereo unspecified) | 15.1 | 18.5 | 1.2 | –
COc1ccc(/C(=N/NC(=O)NCCCC(C)Nc2cc(OC)cc3cccnc23)c2ccccc2)cc1 (stereo unspecified) | 4.1 | > 195 | > 47.6 | –
COc1cc(NC(C)CCCNC(=O)NC2CCCCC2)c2ncccc2c1 (stereo unspecified) | 42.1 | – | – | –
COc1cc(NC(C)CCCNC(=O)NCc2ccncc2)c2ncccc2c1 (stereo unspecified) | 47.3 | – | – | –
COc1cc(NC(C)CCCNC(=O)NNC(=O)Nc2cccc(Cl)c2)c2ncccc2c1 (stereo unspecified) | 14.9 | 58.6 | 3.9 | –
COc1ccc(/C(=N/NC(=O)NNC(=O)NCCCC(C)Nc2cc(OC)cc3cccnc23)c2ccccc2)cc1 (stereo unspecified) | 5.6 | 16 | 2.9 | –
COc1cc(NC(C)CCCNC(=O)NCCCC(C)Nc2cc(OC)cc3cccnc23)c2ncccc2c1 (stereo unspecified) | 6.4 | > 180 | > 28.1 | –
COc1cc(NC(C)CCCNC(=O)NC(c2ccccc2)c2ccc(Cl)cc2)c2ncccc2c1 (stereo unspecified) | 4.3 | 140 | 32.6 | –
COc1cc(NC(C)CCCNC(=O)NNC(=O)/C=C/c2ccccc2)c2ncccc2c1 (stereo unspecified) | 17.2 | 13.9 | 0.8 | –
COc1cc(NC(C)CCCNC(=O)NNC(=O)/C=C/c2cc(OC)c(OC)c(OC)c2)c2ncccc2c1 (stereo unspecified) | 4.5 | 138 | 30.7 | –
COc1cc(NC(C)CCCNC(=O)NNC(=O)/C=C/c2ccccc2F)c2ncccc2c1 (stereo unspecified) | > 21.4 | 25.1 | < 1.2 | –
COc1cc(NC(C)CCCNC(=O)/C=C/c2ccc(Cl)cc2)c2ncccc2c1 (stereo unspecified) | 13.7 | 16.8 | 1.2 | –
COc1cc(NC(C)CCCNC(=O)NNC(=O)NCc2ccccc2)c2ncccc2c1 (stereo unspecified) | > 111 | – | – | –

SMILES | IC50 (Plasmodium falciparum) [µM] | IC50 (L6) [µM] | selectivity ratio [1] | also measured
COc1cc(NC(C)CCCNC(=O)NNC(=O)/C=C/c2ccc(OC)c(OC)c2)c2ncccc2c1 (stereo unspecified) | > 19.7 | 37 | < 1.9 | –
COc1cc(NC(C)CCCNC(=O)NNC(=O)Nc2ccc(Br)cc2)c2ncccc2c1 (stereo unspecified) | 17.8 | 38.7 | 2.2 | –
COc1cc(NC(C)CCCNC(=O)NNC(=O)NCCCC(C)Nc2cc(OC)cc3cccnc23)c2ncccc2c1 (stereo unspecified) | 3.7 | 76.6 | 20.7 | –
COc1cc(NC(C)CCCNC(=O)NNC(=O)NC(c2ccccc2)c2ccc(Cl)cc2)c2ncccc2c1 (stereo unspecified) | 7.5 | 8.4 | 1.1 | –
COc1cc(NC(C)CCCNC(=O)/C=C/c2cccc(C(F)(F)F)c2)c2ncccc2c1 (stereo unspecified) | 15.6 | 16.2 | 1 | –
COc1ccc(/C=C/C(=O)NNC(=O)NCCCC(C)Nc2cc(OC)cc3cccnc23)cc1 (stereo unspecified) | 22.2 | 3.6 | 0.2 | –
COc1cc(NC(C)CCCNC(=O)NNC(=O)NC(c2ccccc2)c2ccccc2)c2ncccc2c1 (stereo unspecified) | 10.3 | – | – | –
COc1cc(NC(C)CCCNC(=O)NCCNC(c2ccccc2)(c2ccccc2)c2ccccc2)c2ncccc2c1 (stereo unspecified) | 1.5 | > 171 | > 114 | –
COc1cc(NC(C)CCCNC(=O)NC2CCCC2)c2ncccc2c1 (stereo unspecified) | 65.9 | – | – | –
COc1cc(NC(C)CCCNC(=O)Nc2ccc(Cl)c(C(F)(F)F)c2)c2ncccc2c1 (stereo unspecified) | 17.1 | – | – | –
COc1cc(NC(C)CCCNC(=O)NNC(=O)NOCc2ccccc2)c2ncccc2c1 (stereo unspecified) | 20.8 | – | – | –
COc1cc(NC(C)CCCNC(=O)NNC(=O)Nc2ccc(C(F)(F)F)cc2)c2ncccc2c1 (stereo unspecified) | 10.3 | 14.9 | 1.4 | –
COc1cc(NC(C)CCCNC(=O)NNC(=O)Nc2cccc(C(F)(F)F)c2)c2ncccc2c1 (stereo unspecified) | 11.8 | 32.1 | 2.7 | –
COc1cc(NC(C)CCCNC(=O)NNC(=O)NC2CCCC2)c2ncccc2c1 (stereo unspecified) | 75.4 | – | – | –
COc1cc(NC(C)CCCNC(=O)NNC(=O)N(C)C(c2ccccc2)c2ccccc2)c2ncccc2c1 (stereo unspecified) | 10 | 10.4 | 1 | –
COc1cc(NC(C)CCCNC(=O)/C=C/c2ccc(C(F)(F)F)cc2)c2ncccc2c1 (stereo unspecified) | 12.9 | 160 | 12.4 | –
COc1cc(NC(C)CCCNC(=O)NNC(=O)Nc2ccc(Cl)c(C(F)(F)F)c2)c2ncccc2c1 (stereo unspecified) | 15.2 | – | – | –
COc1ccc(/C=C/C(=O)NCCCC(C)Nc2cc(OC)cc3cccnc23)cc1 (stereo unspecified) | 12.4 | > 240 | > 19.4 | –
COc1cc(NC(C)CCCNC(=O)N(C2CCCCC2)C2CCCCC2)c2ncccc2c1 (stereo unspecified) | 8.1 | – | – | –
COc1cc(NC(C)CCCNC(=O)/C=C/c2ccc(OC)c(OC)c2)c2ncccc2c1 (stereo unspecified) | 11.9 | > 220 | > 18.5 | –
COc1cc(NC(C)CCCNC(=O)NNC(=O)/C=C/c2ccc(C(F)(F)F)cc2)c2ncccc2c1 (stereo unspecified) | > 19.4 | 28.3 | < 1.5 | –
COc1cc(NC(C)CCCNC(=O)/C=C/c2ccccc2F)c2ncccc2c1 (stereo unspecified) | 13.2 | 3.5 | 0.3 | –
COc1cc(NC(C)CCCNC(=O)NNC(=O)/C=C/c2ccc3c(c2)OCO3)c2ncccc2c1 (stereo unspecified) | 20.4 | 15.5 | 0.8 | –
COc1cc(NC(C)CCCNC(=O)NNC(=O)/C(C)=C/c2ccccc2)c2ncccc2c1 (stereo unspecified) | 22.9 | 36.5 | 1.6 | –
COc1cc(NC(C)CCCNC(=O)NNC(=O)/C=C/c2cc(C(F)(F)F)cc(C(F)(F)F)c2)c2ncccc2c1 (stereo unspecified) | > 17.1 | > 170 | – | –
COc1cc(NC(C)CCCNC(=O)/C(C)=C/c2ccccc2)c2ncccc2c1 (stereo unspecified) | > 24.8 | > 250 | – | –
COc1cc(NC(C)CCCNC(=O)NCCCO)c2ncccc2c1 (stereo unspecified) | 52.4 | – | – | –
